# Results from ChEMBL document CHEMBL1141109, “Synthesis of an estrogen receptor beta-selective radioligand: 5-[18F]fluoro-(2R,3S)-2,3-bis(4-hydroxyphenyl)pentanenitrile and comparison of in vivo distribution with 16alpha-[18F]fluoro-17beta-estradiol” (J Med Chem, 2005).
# How the values were obtained:
# [1] = Biodistribution of [18F]FEDPN in rat uterus after 30 min when given in tail vein; (n=5); assay type: ADME, organism-based; settings: in vivo, iv, 0.5 h
# How it was run: (§1)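 Immature female Sprague–Dawley rats (<25 days old) under isoflurane/O2 got 20 µCi tracer in 150 µL 20% ethanol/saline by tail vein. […] Rats were killed at 30 min, 1 h or 2 h. Organs were blotted, weighed and gamma-counted against an injectate standard. Data are %ID/g ± SD, five rats per point.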
# [2] = Biodistribution of [18F]FEDPN in beta estrogen receptor knock out mouse ovaries after 2 h; (n=3); assay type: ADME, organism-based, Female gonad; settings: in vivo
# How it was run: (§2)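 αERKO and βERKO mice, staged by daily vaginal smears and kept on estrogen-free chow, were studied in a nonestrous stage. Each mouse received 11 μCi of tracer in 130 μL of 10% ethanol/saline. Mice were killed at 30 min, 1 h or 2 h (n = 3 each). Organs were removed, blotted, weighed and gamma-counted against an injectate standard. Uptake is given as %ID/g ± SD.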
# [3] = Biodistribution of [18F]FEDPN in alpha estrogen receptor knock out mouse brain after 30 min; (n=3); assay type: ADME, organism-based; settings: in vivo, 0.5 h
# How it was run: (§3)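 ERKO female mice (αERKO or βERKO), rested 48 h after shipping, placed on estrogen-free chow, and staged by daily vaginal smears. Injected in a nonestrous stage with 11 µCi [18F]FEDPN in 130 µL of 10% ethanol/saline. Killed at 30 min, 1 h or 2 h. Organs counted and reported as %ID/g ± SD, three animals per point.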
# [4] = Biodistribution of [18F]FEDPN in alpha estrogen receptor knock out mouse bone after 30 min; (n=3); assay type: ADME, organism-based, Bone element; settings: in vivo, 0.5 h; how it was run: as §3
# [5] = Biodistribution of [18F]-FEDPN in alpha estrogen receptor knock out mouse ovaries after 1 h; (n=3); assay type: ADME, organism-based, Female gonad; settings: in vivo; how it was run: as §3
# [6] = Biodistribution of [18F]FEDPN in alpha estrogen receptor knock out mouse fat after 2 h; (n=3); assay type: ADME, organism-based, Adipose tissue; settings: in vivo; how it was run: as §3
# [7] = Biodistribution of [18F]FEDPN in beta estrogen receptor knock out mouse uterus after 30 min; (n=3); assay type: ADME, organism-based; settings: in vivo, 0.5 h
# How it was run: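 αERKO and βERKO mice were fed estrogen-free chow and staged by daily vaginal smears. Mice in a nonestrous stage each received 11 µCi tracer in 130 µL 10% ethanol/saline. Organs were taken at 30 min, 1 h or 2 h and gamma-counted. Uptake is expressed as %ID/g ± SD, three animals per point.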
# [8] = Biodistribution of [18F]FEDPN in beta estrogen receptor knock out mouse lung after 2 h; (n=3); assay type: ADME, organism-based; settings: in vivo; how it was run: as §2
# [9] = Biodistribution of [18F]-FEDPN in alpha estrogen receptor knock out mouse uterus after 1 h; (n=3); assay type: ADME, organism-based; settings: in vivo; how it was run: as §3
# [10] = Biodistribution of [18F]FEDPN in alpha estrogen receptor knock out mouse lung after 1 h; (n=3); assay type: ADME, organism-based; settings: in vivo; how it was run: as §2
# [11] = Biodistribution of [18F]-FEDPN in rat kidney after 1 hr block when given in tail vein; (n=5); assay type: ADME, organism-based; settings: in vivo, iv
# How it was run: (§4)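 Immature female Sprague–Dawley rats (<25 days old) anesthetized with isoflurane/O2. Given 20 µCi tracer by tail vein in 150 µL of 20% ethanol/saline. […] Killed at 30 min, 1 h or 2 h. Blood and organs blotted, weighed and gamma-counted against a standard dilution of the injectate. Reported as %ID/g ± SD, n=5.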
# [12] = Biodistribution of [18F]FEDPN in beta estrogen receptor knock out mouse spleen after 1 h; (n=3); assay type: ADME, organism-based; settings: in vivo; how it was run: as §2
# [13] = Biodistribution of [18F]FEDPN in beta estrogen receptor knock out mouse heart after 2 h; (n=3); assay type: ADME, organism-based; settings: in vivo; how it was run: as §2
# [14] = Biodistribution of [18F]FEDPN in alpha estrogen receptor knock out mouse fat after 1 h; (n=3); assay type: ADME, organism-based, Adipose tissue; settings: in vivo; how it was run: as §3
# [15] = Biodistribution of [18F]FEDPN in rat bone after 1 h when given in tail vein; (n=5); assay type: ADME, organism-based, Bone element; settings: in vivo, iv; how it was run: as §1
# [16] = Biodistribution of [18F]FEDPN in alpha estrogen receptor knock out mouse liver after 1 h; (n=3); assay type: ADME, organism-based; settings: in vivo; how it was run: as §3
# [17] = Biodistribution of [18F]FEDPN in alpha estrogen receptor knock out mouse heart after 2 h; (n=3); assay type: ADME, organism-based; settings: in vivo; how it was run: as §3
# [18] = Biodistribution of [18F]-FEDPN in rat kidney after 2 hr when given in tail vein; (n=5); assay type: ADME, organism-based; settings: in vivo, iv; how it was run: as §4
# [19] = Biodistribution of [18F]-FEDPN in rat fat after 30 min when given in tail vein; (n=5); assay type: ADME, organism-based, Adipose tissue; settings: in vivo, iv, 0.5 h; how it was run: as §4
# [20] = Biodistribution of [18F]FEDPN in beta estrogen receptor knock out mouse bone after 1 h; (n=3); assay type: ADME, organism-based, Bone element; settings: in vivo; how it was run: as §2
# [21] = Biodistribution of [18F]FEDPN in alpha estrogen receptor knock out mouse spleen after 30 min; (n=3); assay type: ADME, organism-based; settings: in vivo, 0.5 h; how it was run: as §2
# [22] = Biodistribution of [18F]FEDPN in beta estrogen receptor knock out mouse fat after 2 h; (n=3); assay type: ADME, organism-based, Adipose tissue; settings: in vivo; how it was run: as §2
# [23] = Biodistribution of [18F]-FEDPN in rat uterus after 2 h when given in tail vein; (n=5); assay type: ADME, organism-based; settings: in vivo, iv; how it was run: as §4
# [24] = Biodistribution of [18F]FEDPN in alpha estrogen receptor knock out mouse liver after 2 h; (n=3); assay type: ADME, organism-based; settings: in vivo; how it was run: as §3
# [25] = Biodistribution of [18F]FEDPN in alpha estrogen receptor knock out mouse blood after 1 h; (n=3); assay type: ADME, organism-based; settings: in vivo; how it was run: as §3
# [26] = Biodistribution of [18F]FES in beta estrogen receptor knock out mouse uterus after 30 min(n=2); mice in nonestrus stage; assay type: ADME, organism-based; settings: in vivo, 0.5 h
# [27] = Biodistribution of [18F]FES in beta estrogen receptor knock out mouse liver after 2 h; (n=3); assay type: ADME, organism-based; settings: in vivo
# [28] = Biodistribution of [18F]-FES in beta estrogen receptor knock out mouse bone after 30 min(n=2); mice in nonestrus stage; assay type: ADME, organism-based, Bone element; settings: in vivo, 0.5 h
# How it was run: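 Female βERKO mice on estrogen-free chow were staged by vaginal smear and used in a nonestrus (diestrus) stage. Each received 13 µCi [18F]FES in 100 µL 10% ethanol/saline and was sacrificed at 30 min (n = 2). Uptake is given as %ID/g ± SD.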
# [29] = Biodistribution of [18F]FES in alpha estrogen receptor knock out mouse liver after 30 min; (n=3); assay type: ADME, organism-based; settings: in vivo, 0.5 h
# How it was run: (§5)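 Female αERKO mice were rested 48 h after shipping and fed estrogen-free chow. They were staged by daily vaginal smears and studied in diestrus. Each received 13 µCi [18F]FES in 100 µL 10% ethanol/saline and was sacrificed at 30 min, 1 h or 2 h (n = 3 per time). Tissue uptake is given as %ID/g ± SD.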
# [30] = Biodistribution of [18F]FES in alpha estrogen receptor knock out mouse kidney after 30 min; (n=3); assay type: ADME, organism-based; settings: in vivo, 0.5 h; how it was run: as §5
# [31] = Biodistribution of [18F]FES in beta estrogen receptor knock out mouse heart after 2 h; (n=3); assay type: ADME, organism-based; settings: in vivo
# [32] = Biodistribution of [18F]FES in beta estrogen receptor knock out mouse muscle after 2 h; (n=3); assay type: ADME, organism-based, Muscle tissue; settings: in vivo
# [33] = Biodistribution of [18F]FES in beta estrogen receptor knock out mouse fat after 2 h; (n=3); assay type: ADME, organism-based, Adipose tissue; settings: in vivo
# [34] = Biodistribution of [18F]FES in alpha estrogen receptor knock out mouse spleen after 30 min; (n=3); assay type: ADME, organism-based; settings: in vivo, 0.5 h
# [35] = Biodistribution of [18F]FES in beta estrogen receptor knock out mouse uterus after 30 min; (n=3); assay type: ADME, organism-based; settings: in vivo, 0.5 h
# [36] = Biodistribution of [18F]FES in beta estrogen receptor knock out mouse ovaries after 30 min; (n=3); assay type: ADME, organism-based, Female gonad; settings: in vivo, 0.5 h
structure (smiles),measurement,setting,value
N#C[C@H](c1ccc(O)cc1)[C@@H](CCF)c1ccc(O)cc1,Biodistribution,[1],0.95 %ID/g
same,Biodistribution,[2],0.17 %ID/g
same,Biodistribution,[3],0.96 %ID/g
same,Biodistribution,[4],3.47 %ID/g
same,Biodistribution,[5],0.52 %ID/g
same,Biodistribution,[6],0.09 %ID/g
same,Biodistribution,[7],1.85 %ID/g
same,Biodistribution,[8],0.44 %ID/g
same,Biodistribution,[9],0.37 %ID/g
same,Biodistribution,[10],2.04 %ID/g
same,Biodistribution,[11],1.01 %ID/g
same,Biodistribution,[12],0.4 %ID/g
same,Biodistribution,[13],0.21 %ID/g
same,Biodistribution,[14],0.27 %ID/g
same,Biodistribution,[15],2.22 %ID/g
same,Biodistribution,[16],3.8 %ID/g
same,Biodistribution,[17],0.25 %ID/g
same,Biodistribution,[18],0.97 %ID/g
same,Biodistribution,[19],0.57 %ID/g
same,Biodistribution,[20],4.92 %ID/g
same,Biodistribution,[21],0.99 %ID/g
same,Biodistribution,[22],0.09 %ID/g
same,Biodistribution,[23],0.28 %ID/g
same,Biodistribution,[24],1.93 %ID/g
same,Biodistribution,[25],0.42 %ID/g
C[C@]12CC[C@@H]3c4ccc(O)cc4CC[C@H]3[C@@H]1C[C@@H](F)[C@@H]2O [FLUOROESTRADIOL],Biodistribution,[26],18.86 %ID/g
same,Biodistribution,[27],4.54 %ID/g
same,Biodistribution,[28],1.26 %ID/g
same,Biodistribution,[29],7.47 %ID/g
same,Biodistribution,[30],2.46 %ID/g
same,Biodistribution,[31],0.2 %ID/g
same,Biodistribution,[32],0.54 %ID/g
same,Biodistribution,[33],0.41 %ID/g
same,Biodistribution,[34],0.59 %ID/g
same,Biodistribution,[35],8.34 %ID/g
same,Biodistribution,[36],6.54 %ID/g
